Measurements from PMC4091728 (Chembiochem : a European journal of chemical biology, 2014).

Experiments:
[1] = system: Trypanosoma cruzi (CA-I/72 trypomastigotes) in mouse C2C12 myoblasts; test: EC50 in cell-based assay using T. cruzi-infected mouse C2C12 myoblasts; conditions: highest concentration 10 μM
TcCYP51 = TcCYP51 (Trypanosoma cruzi, UniProt Q7Z1V1); test: Binding affinity by UV-vis spectroscopy
Procedure, shortened: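 Recombinant TcCYP51 at 1 μM in 100 mM potassium phosphate, pH 7.5, with 10% glycerol, at 23°C, in a 1-cm quartz cuvette. Titrated stepwise with test compound from a 100 μM DMSO stock, with equal solvent added to the reference cuvette. The absorbance shift between 425 and 390 nm was fitted to the quadratic tight-binding equation to give KD.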

Chain of TcCYP51 (Q7Z1V1 whole entry): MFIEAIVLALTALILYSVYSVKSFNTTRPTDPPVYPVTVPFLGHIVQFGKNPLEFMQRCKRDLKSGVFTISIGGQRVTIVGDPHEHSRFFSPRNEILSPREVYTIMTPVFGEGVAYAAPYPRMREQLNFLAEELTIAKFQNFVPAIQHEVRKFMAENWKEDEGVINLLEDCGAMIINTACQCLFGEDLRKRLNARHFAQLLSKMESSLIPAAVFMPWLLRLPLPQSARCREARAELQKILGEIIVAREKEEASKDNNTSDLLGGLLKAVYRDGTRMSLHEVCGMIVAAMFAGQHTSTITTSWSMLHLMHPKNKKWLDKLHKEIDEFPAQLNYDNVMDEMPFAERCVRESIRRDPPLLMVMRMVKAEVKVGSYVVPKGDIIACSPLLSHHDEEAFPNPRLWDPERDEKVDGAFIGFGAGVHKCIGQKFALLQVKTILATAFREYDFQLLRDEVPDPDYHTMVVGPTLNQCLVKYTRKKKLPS

Compound	anti-T. cruzi potency in cell culture, in words [1]	Kd (TcCYP51) [nM]
O=C(N[C@H](Cc1c[nH]c2ccccc12)C(=O)Nc1ccncc1)c1ccc(N2CCN(S(=O)(=O)c3cccs3)CC2)cc1F [compound 3, (R)-N-(3-(1H-Indol-3-yl)-1-oxo-1-(pyridin-4-ylamino)propan-2-yl)-2-fluoro-4-(4-(thiophen-2-ylsulfonyl)piperazin-1-yl)benzamide]	sub-nanomolar	≤ 10
COC(=O)c1sccc1S(=O)(=O)N1CCN(c2ccc(C(=O)N[C@H](Cc3c[nH]c4ccccc34)C(=O)Nc3ccncc3)c(F)c2)CC1 [compound 7, (R)-methyl 3-((4-(4-((3-(1H-Indol-3-yl)-1-oxo-1-(pyridin-4-ylamino)propan-2-yl)carbamoyl)-3-fluorophenyl)piperazin-1-yl)sulfonyl)thiophene-2-carboxylate]	inhibited T. cruzi at the low micromolar concentrations	20 ± 7
O=C(N[C@H](Cc1c[nH]c2ccccc12)C(=O)Nc1ccncc1)c1ccc(N2CCN(S(=O)(=O)c3ccsc3C(=O)O)CC2)cc1F [compound 9, (R)-3-((4-(4-((3-(1H-Indol-3-yl)-1-oxo-1-(pyridin-4-ylamino)propan-2-yl)carbamoyl)-3-fluorophenyl)piperazin-1-yl)sulfonyl)thiophene-2-carboxylic acid]	failed to elicit T. cruzi inhibition in cell culture at ≤10 μM	≤ 10
O=C(N[C@H](Cc1c[nH]c2ccccc12)C(=O)Nc1ccncc1)c1ccc(N2CCN(S(=O)(=O)c3ccc(C(F)(F)F)cc3)CC2)cc1F [compound 6, (R)-N-(3-(1H-Indol-3-yl)-1-oxo-1-(pyridin-4-ylamino)propan-2-yl)-2-fluoro-4-(4-((4-(trifluoromethyl)phenyl)sulfonyl)piperazin-1-yl)benzamide]	inhibited T. cruzi at the low micromolar concentrations	≤ 10
N#Cc1ccc(S(=O)(=O)N2CCN(c3ccc(C(=O)N[C@H](Cc4c[nH]c5ccccc45)C(=O)Nc4ccncc4)c(F)c3)CC2)cc1 [compound 4, (R)-N-(3-(1H-Indol-3-yl)-1-oxo-1-(pyridin-4-ylamino)propan-2-yl)-4-(4-((4-cyanophenyl)sulfonyl)piperazin-1-yl)-2-fluorobenzamide]	–	47 ± 19
O=C(N[C@H](Cc1c[nH]c2ccccc12)C(=O)Nc1ccncc1)c1ccc(N2CCN(S(=O)(=O)c3cccnc3)CC2)cc1F [compound 5, (R)-N-(3-(1H-Indol-3-yl)-1-oxo-1-(pyridin-4-ylamino)propan-2-yl)-2-fluoro-4-(4-(pyridin-3-ylsulfonyl)piperazin-1-yl)benzamide]	inhibited T. cruzi at the low micromolar concentrations	15 ± 6
O=C(O)c1ccc(S(=O)(=O)N2CCN(c3ccc(C(=O)N[C@H](Cc4c[nH]c5ccccc45)C(=O)Nc4ccncc4)c(F)c3)CC2)cc1 [compound 8, (R)-4-((4-(4-((3-(1H-Indol-3-yl)-1-oxo-1-(pyridin-4-ylamino)propan-2-yl)carbamoyl)-3-fluorophenyl)piperazin-1-yl)sulfonyl)benzoic acid]	failed to elicit T. cruzi inhibition in cell culture at ≤10 μM	20 ± 7
O=C(N[C@H](Cc1c[nH]c2ccccc12)C(=O)Nc1ccncc1)c1ccc(N2CCN(S(=O)(=O)C3CC3)CC2)cc1F [compound 10, (R)-N-(3-(1H-Indol-3-yl)-1-oxo-1-(pyridin-4-ylamino)propan-2-yl)-4-(4-(cyclopropylsulfonyl)piperazin-1-yl)-2-fluorobenzamide]	failed to elicit T. cruzi inhibition in cell culture at ≤10 μM	25 ± 6
CS(=O)(=O)N1CCN(c2ccc(C(=O)N[C@H](Cc3c[nH]c4ccccc34)C(=O)Nc3ccncc3)c(F)c2)CC1 [compound 11, (R)-N-(3-(1H-Indol-3-yl)-1-oxo-1-(pyridin-4-ylamino)propan-2-yl)-2-fluoro-4-(4-(methylsulfonyl)piperazin-1-yl)benzamide]	failed to elicit T. cruzi inhibition in cell culture at ≤10 μM	19 ± 4
